Test results taken from ChEMBL document CHEMBL1154217, “Antimalarial and cytotoxic depsidones from the fungus Chaetomium brasiliense” (J Nat Prod, 2009).
In brackets after ≈: the same amount, converted by molar mass. Activity calls are given as the source filed them. The rule behind the calls is not given here.

Experiments:
Candida albicans [1] = test: Antifungal activity against Candida albicans by XTT assay; type: functional, organism-based
In short: (§1)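 Clinical isolate of Candida albicans tested by an assay modified from the soluble formazan (XTT) method. Viable cells were quantified from XTT formazan absorbance at 450 nm. Amphotericin B served as the reference substance.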

Plasmodium falciparum [2] = test: Antimalarial activity against multi drug-resistant Plasmodium falciparum K1 assessed as [3H]hypoxanthine uptake after 18 hrs by microculture radioisotope technique; type: functional, organism-based
In short: (§2)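 Multidrug-resistant P. falciparum K1 was cultured by the Trager and Jensen method and tested in vitro by microculture radioisotope technique. Growth was read as [³H]-hypoxanthine uptake, and IC50 was taken as the concentration giving 50% reduction in parasite growth. Artemisinin served as the reference standard.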

[3] = Cytotoxicity against human BC1 cells by SRB assay; type: functional, cell-based
[4] = Cytotoxicity against human KKU100 cells by MTT assay; type: functional, cell-based
[5] = Cytotoxicity against human KKU-M139 cells by MTT assay; type: functional, cell-based
[6] = Cytotoxicity against human KKU-M156 cells by MTT assay; type: functional, cell-based
[7] = Cytotoxicity against human KKU-M213 cells by MTT assay; type: functional, cell-based
[8] = Cytotoxicity against human KKU-M214 cells by MTT assay; type: functional, cell-based
[9] = tested on: Mycobacterium tuberculosis; test: Antimycobacterial activity against Mycobacterium tuberculosis H37Ra after 4 days by almar blue assay; type: functional; conditions: 96 h
In short: (§3)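 M. tuberculosis H37Ra was tested by microplate Alamar Blue assay (MABA), with isoniazid and kanamycin sulfate as reference drugs.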

KB [10] = test: Cytotoxicity against human KB cells by SRB assay; type: functional, cell-based
NCI-H187 = test: Cytotoxicity against human NCI-H187 cells by SRB assay; type: functional, cell-based
[11] = tested on: Mycobacterium tuberculosis; test: Antimycobacterial activity against Mycobacterium tuberculosis H37Ra at > 50 ug/mL after 4 days by almar blue assay; type: functional, organism-based; in short: as §3
Candida albicans [12] = test: Antifungal activity against Candida albicans at > 50 ug/mL by XTT assay; type: functional, organism-based; in short: as §1
BC1 = test: Cytotoxicity against human BC1 cells at > 50 ug/mL by SRB assay; type: functional, cell-based
Plasmodium falciparum [13] = test: Antimalarial activity against multi drug-resistant Plasmodium falciparum K1 assessed as [3H]hypoxanthine uptake at > 50 ug/mL after 18 hrs by microculture radioisotope technique; type: functional, organism-based; in short: as §2
KB [14] = test: Cytotoxicity against human KB cells at > 50 ug/mL by SRB assay; type: functional, cell-based

C[C@@H]1[C@H](O)[C@@H](C)/C=C/C=C/C=C/C=C/C=C/C=C/C=C/[C@H](O[C@@H]2O[C@H](C)[C@@H](O)[C@H](N)[C@@H]2O)C[C@@H]2O[C@](O)(C[C@@H](O)C[C@@H](O)[C@H](O)CC[C@@H](O)C[C@@H](O)CC(=O)O[C@H]1C)C[C@H](O)[C@H]2C(=O)O [AMPHOTERICIN B]
IC50 (Candida albicans [1]): 0.034 µg/mL (≈ 0.0368 µM)

C[C@@H]1CC[C@H]2[C@@H](C)C(=O)O[C@@H]3O[C@@]4(C)CC[C@@H]1[C@]32OO4 [ARTEMISININ]
IC50 (Plasmodium falciparum [2]): 0.001 µg/mL (≈ 0.00354 µM)

Cc1c2ccncc2c(C)c2c1[nH]c1ccccc12 [ELLIPTECINE]
IC50 [3]: 0.26 µg/mL (≈ 1.06 µM) | IC50 [4]: 7.11 µg/mL (≈ 28.9 µM) | IC50 [5]: 1.21 µg/mL (≈ 4.91 µM) | IC50 [6]: 2.02 µg/mL (≈ 8.2 µM) | IC50 [7]: 0.3 µg/mL (≈ 1.22 µM) | IC50 [8]: 0.21 µg/mL (≈ 0.853 µM)

NNC(=O)c1ccncc1 [ISONIAZID]
MIC [9]: 0.05 µg/mL (≈ 0.365 µM)

NC[C@H]1O[C@H](O[C@H]2[C@H](O)[C@@H](O[C@H]3O[C@H](CO)[C@@H](O)[C@H](N)[C@H]3O)[C@H](N)C[C@@H]2N)[C@H](O)[C@@H](O)[C@@H]1O.O=S(=O)(O)O [KANAMYCIN SULFATE]
MIC [9]: 2.5 µg/mL

Cc1cc(O)c(C=O)c2c1C(=O)Oc1c(cc3c(c1C)C(=O)CC(C)(C)O3)O2 [MOLLICELLIN B]
IC50 (Plasmodium falciparum [2]): 4.7 µg/mL (≈ 12.3 µM) | IC50 (KB [10]): 37.1 µg/mL (≈ 97 µM) | IC50 (NCI-H187): 14.7 µg/mL (≈ 38.4 µM) | IC50 [4]: 4.63 µg/mL (≈ 12.1 µM) | IC50 [5]: 11.7 µg/mL (≈ 30.5 µM) | IC50 [6]: 15.7 µg/mL (≈ 41 µM) | IC50 [7]: 6.94 µg/mL (≈ 18.2 µM) | IC50 [8]: 4.5 µg/mL (≈ 11.8 µM) | Activity [11]: inactive | Activity (Candida albicans [12]): inactive

COc1c(O)c2c(c(C)c1C(=O)C=C(C)C)Oc1c(C=O)c(O)cc(C)c1C(=O)O2 [MOLLICELLIN C]
IC50 (Plasmodium falciparum [2]): 9.1 µg/mL (≈ 22.1 µM) | IC50 (Candida albicans [1]): 49.9 µg/mL (≈ 121 µM) | IC50 (KB [10]): 46.3 µg/mL (≈ 112 µM) | IC50 (NCI-H187): 3.1 µg/mL (≈ 7.52 µM) | IC50 [4]: 5.12 µg/mL (≈ 12.4 µM) | IC50 [5]: 2.51 µg/mL (≈ 6.09 µM) | IC50 [6]: 4.18 µg/mL (≈ 10.1 µM) | IC50 [7]: 3.2 µg/mL (≈ 7.76 µM) | IC50 [8]: 3.35 µg/mL (≈ 8.12 µM) | Activity [11]: inactive | Activity (BC1): inactive

COc1c(O)c2c(c(C)c1C(=O)C=C(C)C)Oc1c(C=O)c(O)c(Cl)c(C)c1C(=O)O2 [MOLLICELLIN E]
IC50 (Plasmodium falciparum [2]): 3.2 µg/mL (≈ 7.16 µM) | IC50 (Candida albicans [1]): 39.7 µg/mL (≈ 88.8 µM) | IC50 (NCI-H187): 1 µg/mL (≈ 2.24 µM) | IC50 [4]: 4.83 µg/mL (≈ 10.8 µM) | IC50 [5]: 5.03 µg/mL (≈ 11.3 µM) | IC50 [6]: 5.22 µg/mL (≈ 11.7 µM) | IC50 [7]: 4.44 µg/mL (≈ 9.94 µM) | IC50 [8]: 7.81 µg/mL (≈ 17.5 µM) | Activity [11]: inactive

Cc1c2c(c(O)c3c1C(=O)CC(C)(C)O3)OC(=O)c1c(C)c(Cl)c(O)c(C=O)c1O2 [MOLLICELLIN F]
IC50 (KB [10]): 37.9 µg/mL (≈ 87.6 µM) | IC50 (NCI-H187): 13.1 µg/mL (≈ 30.3 µM) | IC50 [4]: 5.21 µg/mL (≈ 12 µM) | IC50 [5]: 5.21 µg/mL (≈ 12 µM) | IC50 [6]: 5.36 µg/mL (≈ 12.4 µM) | IC50 [7]: 4.98 µg/mL (≈ 11.5 µM) | IC50 [8]: 4.4 µg/mL (≈ 10.2 µM) | Activity (Plasmodium falciparum [13]): inactive | Activity [11]: inactive

CC(C)=CCc1c(O)cc2c(c1C)OC(=O)c1c(C)cc(O)c(C=O)c1O2 [MOLLICELLIN H]
IC50 (KB [10]): 16.6 µg/mL (≈ 45.1 µM) | IC50 (NCI-H187): 3.9 µg/mL (≈ 10.6 µM) | Activity [11]: inactive

CC(C)=CCc1c(O)cc2c(c1C)OC(=O)c1c(C)c(Cl)c(O)c(C=O)c1O2 [MOLLICELLIN J]
IC50 (Plasmodium falciparum [2]): 4.9 µg/mL (≈ 12.2 µM) | IC50 (KB [10]): 29.1 µg/mL (≈ 72.2 µM) | IC50 (NCI-H187): 23.3 µg/mL (≈ 57.8 µM) | Activity [11]: inactive

COc1cc2c(c(C)c1C(=O)C=C(C)C)OC(=O)c1c(C)cc(O)c(C=O)c1O2 [MOLLICELLIN L]
IC50 (Plasmodium falciparum [2]): 3.4 µg/mL (≈ 8.58 µM) | IC50 (KB [10]): 33.9 µg/mL (≈ 85.5 µM) | IC50 (NCI-H187): 9.5 µg/mL (≈ 24 µM) | IC50 [5]: 8.55 µg/mL (≈ 21.6 µM) | IC50 [6]: 6.04 µg/mL (≈ 15.2 µM) | IC50 [7]: 13.2 µg/mL (≈ 33.3 µM) | IC50 [8]: 4.51 µg/mL (≈ 11.4 µM) | Activity [11]: inactive | Activity (Candida albicans [12]): inactive

Cc1c2c(cc3c1C(=O)CC(C)(C)O3)Oc1c(C=O)c(O)c(Cl)c(C)c1C(=O)O2 [MOLLICELLIN M]
IC50 (Plasmodium falciparum [2]): 2.9 µg/mL (≈ 6.96 µM) | IC50 (NCI-H187): 0.68 µg/mL (≈ 1.63 µM) | IC50 [4]: 6.28 µg/mL (≈ 15.1 µM) | Activity [11]: inactive | Activity (Candida albicans [12]): inactive | Activity (KB [14]): inactive | Activity (BC1): inactive

Cc1cc(O)c(C=O)c2c1C(=O)Oc1c(O)c3c(c(C)c1O2)C(=O)CC(C)(C)O3 [MOLLICELLIN N]
IC50 (KB [10]): 25.9 µg/mL (≈ 65 µM) | IC50 (NCI-H187): 13.5 µg/mL (≈ 33.9 µM) | IC50 [4]: 6.46 µg/mL (≈ 16.2 µM) | IC50 [5]: 4.34 µg/mL (≈ 10.9 µM) | IC50 [6]: 2.9 µg/mL (≈ 7.28 µM) | IC50 [7]: 3 µg/mL (≈ 7.53 µM) | IC50 [8]: 5.05 µg/mL (≈ 12.7 µM) | Activity (Plasmodium falciparum [13]): inactive | Activity [11]: inactive | Activity (Candida albicans [12]): inactive

CC(C)=CC(=O)c1c(O)cc2c(c1C)OC(=O)c1c(C)cc(O)c(C=O)c1O2 [MOLLICELLINE K]
IC50 (Plasmodium falciparum [2]): 1.2 µg/mL (≈ 3.14 µM) | MIC [9]: 12.5 µg/mL (≈ 32.7 µM) | IC50 (Candida albicans [1]): 1.2 µg/mL (≈ 3.14 µM) | IC50 (KB [10]): 1.9 µg/mL (≈ 4.97 µM) | IC50 [3]: 6.8 µg/mL (≈ 17.8 µM) | IC50 (NCI-H187): 0.35 µg/mL (≈ 0.915 µM) | IC50 [4]: 4.46 µg/mL (≈ 11.7 µM) | IC50 [5]: 13.9 µg/mL (≈ 36.5 µM) | IC50 [6]: 6.65 µg/mL (≈ 17.4 µM) | IC50 [8]: 4.92 µg/mL (≈ 12.9 µM)
